Source: ChEMBL document CHEMBL1125687, “5-Lipoxygenase inhibitors: the synthesis and structure-activity relationships of a series of 1-phenyl-3-pyrazolidinones” (J Med Chem, 1991)
pIC50: −log10 of the molar value.

Key:
[1] = molecular target: T1, Polyunsaturated fatty acid 5-lipoxygenase (Rattus norvegicus, UniProt P12527); assay: In vitro inhibition of rat 5-Lipoxygenase
T1 sequence (P12527 whole entry): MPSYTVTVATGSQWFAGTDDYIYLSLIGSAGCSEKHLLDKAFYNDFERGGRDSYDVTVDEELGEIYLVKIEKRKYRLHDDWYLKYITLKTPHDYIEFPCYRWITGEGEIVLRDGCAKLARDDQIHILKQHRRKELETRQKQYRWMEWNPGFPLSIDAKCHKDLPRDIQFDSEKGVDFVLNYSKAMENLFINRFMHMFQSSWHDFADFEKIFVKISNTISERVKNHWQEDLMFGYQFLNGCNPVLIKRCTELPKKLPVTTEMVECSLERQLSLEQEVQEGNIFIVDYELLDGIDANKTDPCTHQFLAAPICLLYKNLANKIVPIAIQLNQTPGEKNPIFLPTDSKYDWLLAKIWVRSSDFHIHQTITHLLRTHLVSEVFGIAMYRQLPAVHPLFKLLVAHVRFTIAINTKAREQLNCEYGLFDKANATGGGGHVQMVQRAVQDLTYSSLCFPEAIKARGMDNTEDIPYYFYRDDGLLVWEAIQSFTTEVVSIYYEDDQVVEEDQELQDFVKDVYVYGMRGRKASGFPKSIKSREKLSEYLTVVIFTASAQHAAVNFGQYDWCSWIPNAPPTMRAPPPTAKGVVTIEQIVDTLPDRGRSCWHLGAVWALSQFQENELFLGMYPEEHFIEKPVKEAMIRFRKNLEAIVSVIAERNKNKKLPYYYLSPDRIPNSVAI
Method in brief: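 Broken-cell assay: homogenized rat basophilic RBL-1 cells preincubated 5 min at 37 °C with compound or vehicle, then given [14C]arachidonic acid. A chloroform extract was run on TLC, and LTB4 and 5-HETE were quantified by radiochromatographic scanning.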

[2] = Partition coefficient (logP); assay type: physicochemical; details: octanol/water
[3] = molecular target: T2, Polyunsaturated fatty acid 5-lipoxygenase (Rattus norvegicus) (UniProt P12527); assay: Compound was evaluated for the inhibition of 5-Lipoxygenase (5-LO) ex vivo; assay type: functional
T2 sequence (whole entry): T1 sequence (P12527 whole entry)
Method in brief: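 Rats received 0.25% (w/v) carrageenan to induce pleural inflammation. After 3 h, compound or vehicle was given orally, and rats were killed 1 h later. Pleural exudate cells (>95% neutrophils) were stimulated with A23187 for 15 min and stopped with acetonitrile/methanol. After 30 min extraction at room temperature, samples were centrifuged and LTB₄ measured by reverse-phase HPLC. ED₅₀ with 95% confidence limits came from linear dose-response portions, ≥5 animals per dose.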

Cavia porcellus = assay: Compound was evaluated for the inhibition of leukotriene-mediated bronchoconstriction in guinea pig (in vivo); assay type: functional; details: Lung
Method in brief: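 Guinea pigs were immunized with ovalbumin 1 mg plus alum 3 mg and used two weeks later, anesthetized and mechanically ventilated with tracheal pressure monitored. Pretreatment iv: naproxen 10 mg/kg, pyrilamine 3 mg/kg, propranolol 0.1 mg/kg. Compound or vehicle was given orally 1 h before iv ovalbumin challenge (0.3 mg/kg). Percent inhibition was taken from the maximum tracheal pressure rise within 20 min. ED50 with 95% confidence limits came from linear dose-response portions, n≥8 per dose.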

[4] = molecular target: T2, Polyunsaturated fatty acid 5-lipoxygenase (Rattus norvegicus); details: at 1 µM
[5] = molecular target: T2, Polyunsaturated fatty acid 5-lipoxygenase (Rattus norvegicus); assay: Compound was evaluated for the inhibition of 5-Lipoxygenase (5-LO) in vitro at 1 uM

pIC50 [1] | logP [2] | SMILES | other results
7.22 | 2.5 | CCSC1CN(c2ccccc2)NC1=O (stereo unspecified) | ED50 [3]: 95 mg/kg; ED50 (Cavia porcellus): 92 mg/kg
< 6.00 | – | CC(C)(O)C1CN(c2ccccc2)NC1=O (stereo unspecified) | inhibition [4]: 35%
< 6.00 | – | COCCC1C(=O)NN(c2ccccc2)C1(C)C (stereo unspecified) | inhibition [4]: < 20%
6.60 | 1.24 | COCCC1CN(c2ccc(Cl)cc2)NC1=O (stereo unspecified) | –
6.32 | 0.53 | COCCC1CN(c2ccccc2)NC1=O (stereo in doubt; 1f) [listing 1 of 2 here] | ED50 (Cavia porcellus): 62 mg/kg
6.28 | 1.45 | O=C1CCCN(c2ccccc2)N1 | –
< 6.00 | – | O=C1NN(c2ccccc2)CC1CCO (stereo unspecified) | inhibition [4]: 35%
– | 1.03 | COCCC1CN(c2ccc(C)cc2)NC1=O (stereo unspecified) | –
6.17 | 1.41 | COCC1(C)CN(c2ccccc2)NC1=O (stereo unspecified) | –
– | – | NC1=NN(c2cccc(C(F)(F)F)c2)CC1 [BW-755C] | ED50 [3]: > 300 mg/kg; ED50 (Cavia porcellus): 300 mg/kg
6.92 | 2.16 | O=C1NN(c2ccccc2)CC1Sc1ccccn1 (stereo unspecified) | –
6.30 | 1.05 | COCCC1C(=O)NN(c2ccccc2)C1C (stereo unspecified) | –
< 6.00 | – | COCC1CN(c2ccccc2)N(C)C1=O (stereo unspecified) | inhibition [4]: < 20%
6.72 | 1.96 | COCCC1CN(c2ccc(Cl)c(Cl)c2)NC1=O (stereo unspecified) | –
6.55 | 1.42 | CCOCC1CN(c2ccccc2)NC1=O (stereo unspecified) | –
6.46 | – | COCCC1CN(c2ccccc2)NC1=O (single isomer, unassigned; (+)) | –
6.23 | 0.891 | COCC1CN(c2ccccc2)NC1=O (stereo unspecified) | ED50 [3]: 29 mg/kg; ED50 (Cavia porcellus): 25 mg/kg
– | – | COCCC1CN(c2ccccc2)NC1=O (stereo in doubt; 1f) [listing 2 of 2 here] | ED50 [3]: 43 mg/kg

pIC50 [1] | logP [2] | SMILES | other results
< 6.00 | – | CN(C)CCC1CN(c2ccccc2)NC1=O (stereo unspecified) | inhibition [5]: < 20%
6.82 | 1.06 | CCOCCC1CN(c2ccccc2)NC1=O (stereo unspecified) | –
< 6.00 | – | COCCc1cn(-c2ccccc2)[nH]c1=O | inhibition [4]: 35%
6.30 | 2.22 | COCCC1CN(c2ccc(OCc3ccccc3)cc2)NC1=O (stereo unspecified) | –
< 6.00 | – | COCc1cn(-c2ccccc2)[nH]c1=O | –
6.74 | 3.63 | O=C1NN(c2ccccc2)CC1SCc1ccccc1 (stereo unspecified) | –
6.85 | 2.48 | O=C1NN(c2ccccc2)CC1Cc1cccs1 (stereo unspecified) | –
– | – | CC(=O)NN(C)c1ccccc1 | inhibition [5]: < 20%
6.66 | 1.41 | COCCC1CN(c2cccc(C(F)(F)F)c2)NC1=O (stereo unspecified) | –
6.59 | 1.95 | CCCOCC1CN(c2ccccc2)NC1=O (stereo unspecified) | –
5.84 | 0.45 | COCCC1CN(c2ccc(OC)cc2)NC1=O (stereo unspecified) | –
– | 0.893 | O=C1CCN(c2ccccc2)N1 [PHENIDONE] | ED50 [3]: 16 mg/kg; ED50 (Cavia porcellus): 69 mg/kg
> 6.00 | – | O=C1NN(c2ccccc2)CC1C(O)(c1ccccc1)c1ccccc1 (stereo unspecified) | –
6.36 | 1.09 | COCCC1CCN(c2ccccc2)NC1=O (stereo unspecified) | –
6.49 | 1.97 | CSC1CN(c2ccccc2)NC1=O (stereo unspecified) | –
6.28 | 0.955 | COCCOCC1CN(c2ccccc2)NC1=O (stereo unspecified) | –
5.29 | -0.14 | COCCC1CN(c2ccc(O)cc2)NC1=O (stereo unspecified) | –
4.99 | – | COCCC1CN(c2ccccc2)NC1=O (stereo in doubt; 1f (-)) | –
